{
  "source": "paper PMC3227224",
  "about": "(The Journal of neuroscience : the official journal of the …, 2011)",
  "test_system": "γ-secretase",
  "type": "in vivo, J20 hAPP transgenic mice",
  "method_in_brief": "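Mice of either sex, probe guide in left hippocampus (bregma −3.1 mm, 2.5 mm lateral, 1.2 mm below dura, 12° angle), freely moving in Raturn cages on 12 h light/dark. γ-Secretase inhibitor 3 mg/kg i.p. given during ongoing microdialysis; hourly dialysates in refrigerated collector. Aβ38/40/42 by multiplex electrochemiluminescence (C-terminal-specific capture, SULFO-TAG 6E10 detection), in duplicate; half-lives calculated.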",
  "data": [
    {"smiles": "C[C@H](NC(=O)Cc1cc(F)cc(F)c1)C(=O)N[C@H]1N=C(c2ccccc2)c2ccccc2N(C)C1=O", "note": "[Compound E]", "values": [
      {"measurement": "t1/2 of decline of total ISF Aβ after Compound E", "setting": "3 mo tg (plaque-free) J20 mice, Compound E 3 mg/kg i.p. at time 0 h, ISF sampled hourly at 1 μl/min, Aβ ELISA", "value": "~ 2 h"},
      {"measurement": "ISF Aβ38, Aβ40 and Aβ42 after Compound E in young mice", "setting": "young plaque-free (3 mo) tg mouse, first 5 h after Compound E 3 mg/kg i.p.", "value": "all 3 peptides fell together"}
    ]}
  ]
}
